Source: ChEMBL document CHEMBL4350958, “Rational Design of Short Peptide Variants by Using Kunitzin-RE, an Amphibian-Derived Bioactivity Peptide, for Acquired Potent Broad-Spectrum Antimicrobial and Improved Therapeutic Potential of Commensalism Coinfection of Pathogens” (J Med Chem, 2019)
Calls of active or inactive are those of the source. No cut-off for these calls is given here. Where a SMILES comes first, the peptide text is derived from it.

What was measured:
Escherichia coli [1] = experiment: Bactericidal activity against Escherichia coli ATCC 25922 assessed as reduction in bacterial growth at MBC by time-kill assay; format: functional, organism-based
Method in brief: (§1)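 Time-kill assay. E. coli ATCC 25922, S. aureus ATCC 29213 or C. albicans cgmcc 2.2086 at a final 0.5-1×10^5 CFU mL-1 treated at 1×MBC/MFC. Aliquots collected at different times to calculate survival, with an untreated control. Mean of three independent experiments, each with three technical replicates.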

Candida albicans [2] = experiment: Fungicidal activity against Candida albicans cgmcc2.2086 assessed as reduction in bacterial growth at MFC by time-kill assay; format: functional, organism-based; method in brief: as §1
Lipid bilayer = experiment: Induction of membrane disruption in PG/CL/PE large unilamellar vesicles assessed as calcein-entrapped liposome leakage at 1 to 64 uM after 15 mins by spectrofluorophotometric assay
Method in brief: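 Calcein-loaded LUVs (PG/CL/PE 2:1:7 w/w/w, E. coli membrane mimic), extruded through 100-nm filters, free dye removed on Sephadex G-50. Lipid (100 μM) incubated 15 min with peptide (1–64 μM). Calcein release read at ex 490/em 520 nm and normalised to Triton X-100. Triplicate, three biological replicates.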

Escherichia coli [3] = experiment: Induction of cytoplasmic membrane depolarization in Escherichia coli ATCC 25922 at MIC up to 3000 secs by DiSC3-5 dye-based fluorescence spectrophotometric method; format: organism-based
Method in brief: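 Mid-log E. coli ATCC 25922 (OD600 0.05) equilibrated with 0.4 μM DiSC3-5 and 100 mM K+ in 5 mM HEPES pH 7.4 with 20 mM glucose until fluorescence was stably quenched. Peptide then added in a 1-cm cuvette, and fluorescence (ex 622/em 670 nm) followed from 0 to 3000 s. Triplicate independent runs.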

RAW264.7 = experiment: Cytotoxicity against mouse RAW264.7 cells assessed as reduction in cell viability at 2 to 64 uM measured after 18 to 24 hrs by MTT assay relative to control; format: cell-based; conditions: raw264.7, 64 µM
Method in brief: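 MTT assay: RAW264.7 cells seeded at 1.0–2.0×10^4 per well and exposed to peptide (2–64 µM) for 18–24 h at 37 °C in 5% CO2. MTT (0.5 mg/mL) added for 4 h, formazan dissolved in DMSO, read at 570 nm. At least three independent experiments with triplicate wells.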

Candida albicans [4] = experiment: Fungicidal activity against Candida albicans cgmcc2.2086 assessed as reduction in bacterial growth at MFC measured within 3 mins by time-kill assay relative to control; format: functional; set-up: scale not given: the % may be the effect or the level left
Method in brief: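 Time-kill: cells at a final 0.5–1×10^5 CFU/mL were exposed to peptide at 1×MBC/MFC. Aliquots were removed at intervals to count survivors against an untreated control. Means of three independent experiments, each with three technical replicates.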

Pseudomonas aeruginosa [5] = experiment: Antibacterial activity against Pseudomonas aeruginosa ATCC 27853 at sub-MBC measured after 30 serial passages; format: functional, organism-based
Method in brief: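 P. aeruginosa ATCC 27853 passaged every 24 h by 100-fold dilution in MHB containing sub-MBC drug, for 30 passages. MBC was tested on the cells from each passage. Control cells were passaged in drug-free MHB. Run independently in triplicate with three biological replicates.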

Pseudomonas aeruginosa [6] = experiment: Bactericidal activity against melittin-resistant Pseudomonas aeruginosa ATCC 27853 incubated for 24 hrs followed by replating on agar plate and measured after overnight incubation; format: functional, organism-based
Staphylococcus aureus [7] = experiment: Antibacterial activity against Staphylococcus aureus ATCC 29213 assessed as ratio of MIC95 in presence of CaCl2 to in absence of CaCl2; format: functional
Method in brief: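 S. aureus ATCC 29213, mid-log, (0.5–1) × 10^5 CFU/mL final in MHB, with or without 2 mM CaCl2 (final). Peptide serially diluted in 0.2% BSA and mixed 1:1 with cells, 24 h at 37 °C. MIC is the lowest concentration inhibiting 95% of growth by A492. Three independent experiments, each with three technical replicates.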

Candida albicans [8] = experiment: Antifungal activity against Candida albicans cgmcc2.2086 assessed as ratio of MIC95 in presence of CaCl2 to in absence of CaCl2; format: functional
Method in brief: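 C. albicans cgmcc 2.2086, (0.5–1) × 10^3 CFU/mL final in MOPS-buffered RPMI 1640, with or without 2 mM CaCl2 (final). Peptide serially diluted in 0.2% BSA and mixed 1:1, 48 h at 28 °C. MIC is the lowest concentration inhibiting 95% of growth by A492. Three independent assays, each with three technical replicates.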

Candida albicans [9] = experiment: (§2) Antifungal activity against Candida albicans cgmcc2.2086 infected in C57BL/6 mouse model of keratitis assessed as reduction in clinical score at 1 to 5 mg/ml administered as topical eye drop every 5 mins for first 4 hrs and every 30 mins for next 7 hrs measured post-last dose; format: functional, organism-based
Candida albicans [10] = experiment: as §2, with “fungal hyphae extention into corneal stroma” for “clinical score”, “dose by periodic acid schiff staining-based histological analysis” for “dose”; format: functional, organism-based
Candida albicans [11] = experiment: as §2, with “fungal hyphae infiltration into corneal stroma” for “clinical score”, “dose by periodic acid schiff staining-based histological analysis” for “dose”; format: functional, organism-based
Escherichia coli [12] = experiment: Drug uptake in plasma membrane of Escherichia coli ATCC 25922 at MBC measured after 30 mins using FITC-labeled compound by microscopic analysis; format: ADME, organism-based; conditions: in vivo, 0.5 h
Method in brief: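 E. coli ATCC 25922 or S. aureus ATCC 29213 (OD600 0.2) incubated with FITC-labeled peptide at 1×MBC, 37 °C, 30 min. Cells washed, resuspended with PI (10 μg/mL) in PBS, smeared and imaged by superresolution microscopy using 488 and 535 nm filters for FITC and PI. Peptide-free cells served as controls. Three independent scans.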

Escherichia coli [13] = experiment: Induction of morphological changes in Escherichia coli ATCC 25922 assessed as hole formation at MBD measured after 1 hr by scanning electron microscopic analysis; format: functional, organism-based
Staphylococcus aureus [14] = experiment: Induction of morphological changes in Staphylococcus aureus ATCC 29213 assessed as hole formation at MBD measured after 1 hr by atomic force microscopic analysis; format: functional, organism-based
Staphylococcus aureus [15] = experiment: Induction of morphological changes in Staphylococcus aureus ATCC 29213 assessed as cell content leakage at MBD measured after 1 hr by atomic force microscopic analysis; format: functional, organism-based
Escherichia coli [16] = experiment: Induction of morphological changes in Escherichia coli ATCC 25922 assessed as cell content leakage at MBD measured after 1 hr by transmission electron microscopic analysis; format: functional, organism-based
Staphylococcus aureus [17] = experiment: Induction of morphological changes in Staphylococcus aureus ATCC 29213 assessed as tiny hole formation at MBD measured after 1 hr by transmission electron microscopic analysis; format: functional, organism-based
Staphylococcus aureus [18] = experiment: Induction of morphological changes in Staphylococcus aureus ATCC 29213 assessed as cytoplasmic leakage at MBD measured after 1 hr by transmission electron microscopic analysis; format: functional, organism-based
Staphylococcus aureus [19] = experiment: Induction of morphological changes in Staphylococcus aureus ATCC 29213 assessed as sparse distribution of cytoplasm at MBD measured after 1 hr by transmission electron microscopic analysis; format: functional, organism-based
Staphylococcus aureus [20] = experiment: Induction of morphological changes in Staphylococcus aureus ATCC 29213 assessed as appearance of intracellular empty areas at MBD measured after 1 hr by transmission electron microscopic analysis; format: functional, organism-based

Q: With `CC[C@H](C)[C@H](NC(=O)CN)C(=O)NCC(=O)N[C@@H](C)C(=O)N[C@H](C(=O)N[C@@H](CC(C)C)C(=O)N[C@@H](CCCCN)C(=O)N[C@H](C(=O)N[C@@H](CC(C)C)C(=O)N[C@H](C(=O)N[C@H](C(=O)NCC(=O)N[C@@H](CC(C)C)C(=O)N1CCC[C@H]1C(=O)N[C@@H](C)C(=O)N[C@@H](CC(C)C)C(=O)N[C@H](C(=O)N[C@@H](CO)C(=O)N[C@@H](Cc1c[nH]c2ccccc12)C(=O)N[C@H](C(=O)N[C@@H](CCCCN)C(=O)N[C@@H](CCCNC(=N)N)C(=O)N[C@@H](CCCCN)C(=O)N[C@@H](CCCNC(=N)N)C(=O)N[C@@H](CCC(N)=O)C(=O)N[C@@H](CCC(N)=O)C(N)=O)[C@@H](C)CC)[C@@H](C)CC)[C@@H](C)O)[C@@H](C)O)C(C)C)C(C)C` [MELITTIN] as the molecule, how does the Activity (Escherichia coli [1]) read?
A: Active

Q: And the Activity (Candida albicans [2])?
A: Active

Q: What about the Activity (Lipid bilayer) of the same molecule?
A: Active

Q: `CC[C@H](C)[C@H](NC(=O)[C@H](CCCCN)NC(=O)[C@H](C)NC(=O)[C@H](C)N)C(=O)N[C@H](C(=O)N[C@@H](CC(C)C)C(=O)N[C@@H](CC(N)=O)C(=O)N1CCC[C@H]1C(=O)N[C@@H](CCCCN)C(=O)N[C@@H](Cc1ccccc1)C(=O)N[C@@H](CCCNC(=N)N)C(=O)N[C@@H](CS)C(=O)N[C@@H](CCCCN)C(=O)N[C@@H](C)C(=O)N[C@@H](C)C(=O)N[C@@H](Cc1ccccc1)C(=O)N[C@@H](CS)C(N)=O)[C@@H](C)CC` (H-AAKIILNPKFRCKAAFC-NH2) was tested. Which Activity (Escherichia coli [3]) did it give?
A: Active

Q: How did the Activity (RAW264.7) turn out when H-AARRILRWIFR-NH2 was run?
A: > 89.76%

Q: What does the source list for H-AARIILRWRFR-NH2?
A: Activity (Candida albicans [4]): 99.99%; Activity (Pseudomonas aeruginosa [5]): Active; Activity (Pseudomonas aeruginosa [6]): Active; Ratio (Staphylococcus aureus [7]): 4; Ratio (Candida albicans [8]): 4; Activity (Candida albicans [9]): Active; Activity (Candida albicans [10]): Active; Activity (Candida albicans [11]): Active; Drug uptake (Escherichia coli [12]): Active; Activity (Escherichia coli [13]): Active; Activity (Staphylococcus aureus [14]): Active; Activity (Staphylococcus aureus [15]): Active; Activity (Escherichia coli [16]): Active; Activity (Staphylococcus aureus [17]): Active; Activity (Staphylococcus aureus [18]): Active; Activity (Staphylococcus aureus [19]): Active; Activity (Staphylococcus aureus [20]): Active
